Screens (PubChem BioAssay)
An excerpt weighted towards active compounds, which were near 4.7% of everything screened.
MC4R barr agon: MC4R agonists recruiting beta-arrestin, primary screen, cell-based, luminescence, agonist arm of biased-ligand search | activation, % at 8.9 µM | Melanocortin receptor 4 (Homo sapiens), P32245 | U2OS MC4R beta-arrestin complementation; percent of melanotan II response, DMSO zero | actives 0.98% (n = 360,000) | AID 540308, 2011;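 active means activation above a per-plate cutoff, the mean activation of sample wells on that plate plus 3 SD, cut at about 8% in these data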
Target sequence (P32245 whole entry, looked up): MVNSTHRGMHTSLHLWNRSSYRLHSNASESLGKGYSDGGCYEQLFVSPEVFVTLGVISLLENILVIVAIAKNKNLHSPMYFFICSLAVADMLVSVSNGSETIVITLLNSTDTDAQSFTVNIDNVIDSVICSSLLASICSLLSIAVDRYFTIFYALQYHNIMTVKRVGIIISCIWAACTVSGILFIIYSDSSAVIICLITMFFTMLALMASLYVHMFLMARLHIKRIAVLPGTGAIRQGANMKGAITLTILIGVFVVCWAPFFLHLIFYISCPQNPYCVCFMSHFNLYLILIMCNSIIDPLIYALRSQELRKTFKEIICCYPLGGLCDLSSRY
GAA850 FXN act: FXN promoter activators, primary screen, cell-based, luciferase luminescence, HEK293 lucGAA850 | HEK293 lucGAA850 FXN promoter luciferase reporter, 24 h; percent of 10 µM SAHA response | activation, % at 6 µM | actives 0.56% (n = 360,000);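 active means activation above the average of all compounds screened plus 3 SD, cutoff fixed separately per campaign, cut at about 7.5% in these data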;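 further: 0% = DMSO wells and 100% = 10 µM SAHA wells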
HTR2A ag: mouse Htr2a agonists via beta-arrestin recruitment, primary screen, cell-based, luminescence | 5-hydroxytryptamine receptor 2A (Mus musculus), P35363 | CHO-K1 mHTR2A beta-arrestin complementation; percent of 30 µM serotonin response | activation, % at 7.6 µM | actives 0.66% (n = 360,000) | AID 624169, 2012;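 active means activation above a run cutoff, the mean activation of all tested compounds plus 3 SD, cut at about 14% in these data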;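 further: 0% = plate median of compound wells and 100% = 30 µM serotonin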
MC4R antag cAMP: MC4R antagonists of cAMP signaling, primary screen, cell-based, TR-FRET, antagonist arm of biased-ligand search; Melanocortin receptor 4 (Homo sapiens), P32245; MC4R-expressing cells, MTII-stimulated cAMP, LANCE TR-FRET; inhibition, % at 6.5 µM; actives 0.48% (n = 360,000);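 active means inhibition above its plate's cutoff, the mean of tested wells on that plate plus 3 SD, cut at about 29% in these data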;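 further: 0% = Melanotan II alone and 100% = Melanotan II plus saturating MCL0020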
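Test system: U2OS cells stably expressing human melanocortin 4 receptor (MC4R); also added: Melanotan II challenge; compound: 6.5 µM single dose; timing: 30-min compound preincubation, 1-h Melanotan II challenge, 1-h detection, room temperature; signal: Eu-cAMP/anti-cAMP TR-FRET, emission 671 nm; repeats: one well per compound, no replicates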
AHR act: AHR activators, primary screen, cell-based, luminescence, luciferase reporter, human. Aryl hydrocarbon receptor (Homo sapiens), P35869. AHR-responsive luciferase reporter cells. activation, % at 5 µM. actives 2.5% (n = 320,000). AID 2796, 2010; in the data active means activation above about 47%;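 further: 0% = vehicle wells and 100% = reference agonist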
MOR ag counter: OPRM1 agonists via beta-arrestin recruitment, confirmation, counter-screen for mouse HTR2A agonist project, cell-based, luminescence, single concentration. shares compounds with HTR2A ag. U2OS OPRM1 beta-arrestin PathHunter; DMSO 0%, DAMGO 9.3 µM 100%. activation, % at 9.3 µM. actives 5.3% (n = 2,300). AID 624380, 2012;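 active means mean activation above the mean of DMSO-only wells plus 3 SD, cut at about 0.5% in these data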
m5-HT2A ag conf: mouse HTR2A agonists, beta-arrestin recruitment, confirmation, cell-based, luminescence, CHO-K1 PathHunter, triplicate | shares compounds with HTR2A ag | DMSO 0%, 30 µM serotonin 100% | activation, % at 7.6 µM | actives 19% (n = 2,300) | AID 624381, 2012;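 active means mean activation across triplicates above the hit threshold derived in the original primary screen, cut at about 15% in these data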
Active calls of the source: *; . = not tested or not shown; ! = a repeat was not active.

SMILES | MC4R barr agon | GAA850 FXN act | HTR2A ag | MC4R antag cAMP | AHR act | MOR ag counter | m5-HT2A ag conf
Cc1cc(OCC(=O)OCC(=O)N2CCCc3ccccc32)ccc1Cl | 0 | 2 | 8 | -1 | . | . | .
CC1(O)C(c2ccccc2)=Nc2ccccc21 (stereo not drawn) | -2 | 3 | 1 | 4 | . | . | .
CCN1C[C@@H]2[C@@H]3C(=O)N(Cc4ccccc4)C(=O)[C@@H]3[C@](Cc3ccccc3)(C(=O)OC)N2C1=NCc1ccccc1 | 3 | -2 | 1 | -2 | . | . | .
O=C(COC(=O)/C=C/c1ccccc1Cl)NCc1ccccc1 | 1 | -2 | -4 | -4 | -1 | . | .
CC(C)NC(=O)c1ccc(COc2cccc3ccccc23)o1 | -1 | 0 | -8 | 8 | . | . | .
CCOC(=O)C1CCCN(S(=O)(=O)c2ccc(S(=O)(=O)N3CCCC3)cc2)C1 (stereo not drawn) | -1 | -4 | 4 | 4 | -1 | . | .
COc1cc(-c2nnc(-c3cc(OC)c(OC)c(OC)c3)o2)cc(OC)c1OC | 0 | 1 | 17* | 8 | 2 | 0 | -2
COc1ccc2[nH]c(=O)c3c(c2c1)OC(C)(C)C=C3 | 1 | -2 | 0 | -12 | 18 | . | .
O=C(Nc1ccccc1Cl)c1ccc(C(=O)Nc2ccccc2Cl)cc1 | -2 | 1 | 5 | 5 | . | . | .
CC1CN(S(=O)(=O)c2cccc(C(=O)N(Cc3nnc(-c4ccccc4Cl)o3)C3CC3)c2)CC(C)O1 (stereo not drawn) | -3 | -1 | -3 | 25 | -2 | . | .
CC(C)(C)NC(=O)N1CCN(c2nc(-c3ccccc3)ns2)CC1 | -1 | 3 | 16* | 6 | 0 | 0 | -2
COC(=O)C1=C(C)N(CCc2c[nH]c3ccc(OC)cc23)C(=O)C1 | 2 | 0 | 17* | 10 | 0 | -1 | 0
CC1(C)CC(=O)c2cc(OCC(=O)O)ccc2O1 | -1 | 0 | 3 | -4 | -1 | . | .
N#CC1(NC(=O)CSc2ccccn2)CCCCC1 | 2 | -1 | 15* | 1 | -2 | -1 | -4
C[C@@H](NC(=O)Cn1cnc2c(OCc3ccccc3)ncnc21)c1cccc2ccccc12 | 0 | -1 | 16* | 6 | 2 | . | -1
Cc1cccc(-c2nnc(SCC(=O)Nc3cc(C)on3)n2C)c1 | -1 | 1 | 18* | 2 | -2 | 0 | -4
Cc1cccc(NC(=O)COc2coc(CN3CCc4ccccc4C3)cc2=O)c1 | 0 | -1 | 9 | 6 | 4 | . | .
CCOC(=O)[C@H]1[C@H]2COc3ccccc3[C@@H]2N2C(=O)c3cc(F)c(F)cc3NC(=O)[C@@]12C | -2 | -8 | 15* | 3 | 2 | 0 | 2
Cc1ccc(Nc2nc(N)nc(CN3CCN(c4ccccc4)CC3)n2)cc1Cl | 3 | 0 | 15* | 4 | 9 | 0 | 70*
CC(C(=O)O)c1ccc(C(=O)c2cccs2)cc1 (stereo not drawn) | 0 | 0 | 18* | 10 | -2 | 0 | 49*
CN(C)S(=O)(=O)c1ccc(NC(=O)Cn2nc(-c3ccc4c(c3)OCCO4)ccc2=O)cc1 | -1 | 2 | 15* | 1 | . | 0 | -6
Cc1ccc(-c2ccc(/C=C3\SC(N4CCOCC4)=NC3=O)o2)cc1 | -1 | 4 | 15* | 13 | 54* | 0 | 39*
Cc1cc(C=O)sc1[B-](F)(F)F | -1 | -1 | 15* | 6 | . | 0 | 10
CN(C)c1nc(N(C)C)n(Cc2c(Cl)cccc2Cl)n1 | 1 | 1 | 25* | 3 | -3 | -1 | -3
Nc1ncnc2c1ncn2[C@@H]1O[C@H](CO)[C@@H](O)[C@H]1O | -1 | 0 | 28* | 4 | -2 | -1 | -2
SMILES | MC4R barr agon | GAA850 FXN act | HTR2A ag | MC4R antag cAMP | AHR act | MOR ag counter | m5-HT2A ag conf
CCOC(=O)C(C(=O)OCC)C1N=C(N)N=C2Oc3ccccc3N21 (stereo not drawn) | 0 | 0 | 15* | 2 | 22 | 0 | 0
O=C(Nc1ccc(F)cc1)C(c1ccnc2ccccc12)N1CCN(c2cccc(C(F)(F)F)n2)CC1 (stereo not drawn) | . | . | -3 | . | . | . | .
COC(=O)C[C@H]1c2cc(C(F)(F)F)ccc2S(=O)(=O)N1C(C)(C)C | -2 | 3 | -1 | 7 | 3 | . | .
CC1(C(=O)Nc2ccccc2F)CCN1C(=O)Cc1cc(F)ccc1F (stereo not drawn) | 2 | 0 | -1 | 8 | . | . | .
NC(=S)N/N=C1\CC(n2nnn(-c3cccc(Cl)c3)c2=S)C2COC1O2 (stereo not drawn) | -2 | -1 | -3 | 13 | 2 | . | .
CN(C(=O)c1ccccc1Cl)c1ccccc1C(=O)NCc1ccccc1 | -3 | 0 | 35* | 2 | 0 | -1 | -3
O=[N+]([O-])c1cccc(COc2ccccc2CN2CCCC2)c1 | 2 | -1 | -2 | 7 | . | . | .
COc1ccccc1Nc1nc(N)nc(CN2CCOCC2)n1 | -1 | 0 | 2 | 9 | 14 | . | .
O=C(COC(=O)/C=C/c1cccc(Br)c1)Nc1ccc(Cl)cn1 | 1 | -2 | -4 | 6 | . | . | .
CC[C@@]1(C(=O)OC)N[C@H](CN(C)C(=O)COC)[C@@H]2C(=O)N(Cc3ccccc3)C(=O)[C@@H]21 | -1 | 1 | -1 | -1 | 0 | . | .
Nc1nc(CN2CCN(c3ccccc3)CC2)nc(N2CCCc3ccccc32)n1 | 1 | -2 | 28* | 9 | -1 | 0 | 71*
Cc1c(C(=O)NCc2ccccn2)sc(=O)n1Cc1ccc(-c2ccccc2)cc1 | 3 | 0 | 25* | 13 | . | -1 | -4
O=C1C2CCCN2C(=O)N1CCCCN1CCN(c2ccccc2)CC1 (stereo not drawn) | -3 | -1 | 15* | -2 | 1 | -1 | 47*
Cc1nn(C)c(C(=O)Nc2ccn(C34CC5CC(CC(C5)C3)C4)n2)c1[N+](=O)[O-] | 3 | 5 | 15* | -4 | 1 | 0 | 12
CC1(C(=O)NS(=O)(=O)c2ccccc2)CCN1C(=O)CC1CCCCC1 (stereo not drawn) | -2 | 1 | -3 | 0 | . | . | .
Cc1cc(=O)oc2c(C)c(OC(C)C(=O)NCCCN3CCOCC3)ccc12 (stereo not drawn) | -2 | -1 | 16* | 7 | 1 | 0 | -4
